This note sets out measurements from ChEMBL document CHEMBL4190389, “Synthesis and activity of di- or trisubstituted N-(phenoxyalkyl)- or N-{2-[2-(phenoxy)ethoxy]ethyl}piperazine derivatives on the central nervous system” (Bioorg Med Chem Lett, 2018).

Molecules are shown by their SMILES. The source made the active and inactive calls. The calls are words filed in the database; no cut-off is given here.

Series [1] addresses 5-hydroxytryptamine receptor 6 (Homo sapiens, UniProt P50406). Kind of series: Displacement of [3H]LSD from recombinant human 5-HT6 receptor expressed in CHO cells cell membranes after 60 mins by liquid scintillation counting method.
Series [2] deals with T1, 5-hydroxytryptamine receptor 7 (Homo sapiens, UniProt P34969). As to the kind of experiment: Displacement of [3H]LSD from recombinant human 5-HT7 receptor expressed in CHO cell membranes at 10^-5 M after 60 mins by liquid scintillation counting method. On the technique in general: In a radioligand displacement assay an active substance lowers the binding of a labelled ligand.
T1 sequence (P34969 whole entry): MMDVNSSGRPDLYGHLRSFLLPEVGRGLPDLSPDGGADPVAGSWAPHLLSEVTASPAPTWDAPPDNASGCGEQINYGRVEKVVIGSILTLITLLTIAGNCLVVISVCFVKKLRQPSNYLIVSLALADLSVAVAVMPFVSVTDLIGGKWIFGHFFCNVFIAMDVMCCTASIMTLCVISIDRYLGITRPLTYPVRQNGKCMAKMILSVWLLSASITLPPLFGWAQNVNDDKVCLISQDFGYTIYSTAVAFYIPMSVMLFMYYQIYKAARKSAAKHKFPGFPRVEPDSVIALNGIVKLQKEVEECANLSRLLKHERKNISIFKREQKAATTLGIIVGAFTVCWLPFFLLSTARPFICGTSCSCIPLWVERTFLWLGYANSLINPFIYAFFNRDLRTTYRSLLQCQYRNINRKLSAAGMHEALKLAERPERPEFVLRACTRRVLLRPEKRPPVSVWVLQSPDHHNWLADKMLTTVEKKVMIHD

The target of series [3] is T2, D(2) dopamine receptor (Homo sapiens, UniProt P14416). As to the kind of experiment: Displacement of [3H]methylspiperonee from recombinant human D2 receptor expressed in HEK293 cell membranes at 10^-5 M after 60 mins by liquid scintillation counting method.
T2 sequence (P14416 whole entry): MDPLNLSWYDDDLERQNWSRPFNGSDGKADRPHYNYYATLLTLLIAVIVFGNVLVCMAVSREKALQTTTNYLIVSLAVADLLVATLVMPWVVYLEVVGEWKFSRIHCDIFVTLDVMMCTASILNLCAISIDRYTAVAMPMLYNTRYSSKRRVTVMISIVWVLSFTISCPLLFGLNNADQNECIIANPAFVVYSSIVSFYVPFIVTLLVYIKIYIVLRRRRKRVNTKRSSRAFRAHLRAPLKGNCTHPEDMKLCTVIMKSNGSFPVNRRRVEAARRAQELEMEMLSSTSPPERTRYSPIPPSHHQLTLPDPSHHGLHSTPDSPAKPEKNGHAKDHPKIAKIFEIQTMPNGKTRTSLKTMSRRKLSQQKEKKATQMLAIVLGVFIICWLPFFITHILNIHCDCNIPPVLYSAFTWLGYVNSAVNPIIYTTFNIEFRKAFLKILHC
For series [4], the target named is 5-hydroxytryptamine receptor 2A (Homo sapiens, UniProt P28223). Kind of series: biochemical. The class given is cell-based, HEK293.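 Further: radioligand displacement of [3H]ketanserin binding at human 5-HT2A receptor in membranes from HEK293 cells, 60 min incubation, read by liquid scintillation counting.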
Chain of 5-hydroxytryptamine receptor 2A (P28223 whole entry): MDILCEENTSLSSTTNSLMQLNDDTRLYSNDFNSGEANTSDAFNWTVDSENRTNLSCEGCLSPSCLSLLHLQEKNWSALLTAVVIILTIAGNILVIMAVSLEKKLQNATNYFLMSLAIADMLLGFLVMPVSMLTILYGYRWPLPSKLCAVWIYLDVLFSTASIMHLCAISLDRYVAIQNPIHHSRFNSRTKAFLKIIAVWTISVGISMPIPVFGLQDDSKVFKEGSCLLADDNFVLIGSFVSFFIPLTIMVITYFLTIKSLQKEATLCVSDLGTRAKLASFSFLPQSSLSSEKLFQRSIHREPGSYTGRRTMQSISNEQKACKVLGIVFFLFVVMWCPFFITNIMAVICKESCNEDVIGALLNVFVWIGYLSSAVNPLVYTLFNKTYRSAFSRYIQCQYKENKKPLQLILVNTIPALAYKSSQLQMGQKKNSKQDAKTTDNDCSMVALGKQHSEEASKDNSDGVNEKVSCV
The subject of series [5] is Mus musculus. Kind of series: Toxicity in Albino Swiss CD-1 mouse assessed as effect on locomotory activity at 5 to 10 mg/kg, ip administered for 30 mins prior to test measured for 1 min. It counts as organism-based. Conditions: in vivo. The gist of the method: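 Mice dosed i.p. 30 min before test; vehicle groups received 0.9% NaCl. Spontaneous locomotion scored as number of crossings during a 1-min session. Each dose compared with its own vehicle group by Student t-test; mean ± SEM, n = 8–10 mice per group.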

Series [6] relates to Mus musculus. As to the kind of experiment: Anxiolytic-like activity in Albino Swiss CD-1 mouse assessed as increase in number of punished crossings at 10 mg/kg, ip administered for 30 mins prior to test measured for 1 min by four-plate test. It counts as functional, organism-based. The gist of the method: (§1)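 Four-plate test in mice, i.p., 30 min before test; vehicle 0.9% NaCl; doses 1.25–10 mg/kg; number of punished crossings counted; mean ± SEM, n = 8–10 mice per group; ANOVA F statistics.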

Series [7] concerns Mus musculus. As to the kind of experiment: Antidepressant-like activity in Albino Swiss CD-1 mouse assessed as immobility time at 5 mg/kg, ip administered 30 mins prior to test measured for last 4 mins of 6 mins observation by forced swim test (reference value: 153.9 to 201.9 secs). The class given is functional.
Series [8] concerns Mus musculus. Kind of series: Antidepressant-like activity in Albino Swiss CD-1 mouse assessed as immobility time at 20 mg/kg, ip administered 30 mins prior to test measured for last 4 mins of 6 mins observation by forced swim test (reference value: 153.9 to 201.9 secs). The class given is functional.
Series [9] concerns the target T3, 5-hydroxytryptamine receptor 1A (Homo sapiens) (UniProt P08908).
T3 sequence (whole entry): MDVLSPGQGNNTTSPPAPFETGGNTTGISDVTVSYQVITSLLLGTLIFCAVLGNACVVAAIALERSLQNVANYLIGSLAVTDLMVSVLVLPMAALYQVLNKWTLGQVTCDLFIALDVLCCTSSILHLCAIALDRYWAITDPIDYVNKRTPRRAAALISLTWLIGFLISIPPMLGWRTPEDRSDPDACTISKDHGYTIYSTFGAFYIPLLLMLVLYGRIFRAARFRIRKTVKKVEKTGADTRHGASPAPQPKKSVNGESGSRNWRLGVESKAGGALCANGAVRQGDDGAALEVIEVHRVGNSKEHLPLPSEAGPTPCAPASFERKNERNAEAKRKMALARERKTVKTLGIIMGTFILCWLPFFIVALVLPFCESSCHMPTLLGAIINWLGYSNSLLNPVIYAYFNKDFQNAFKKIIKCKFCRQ
As to the kind of experiment: Displacement of [3H]8-OH-DPAT from recombinant human 5-HT1A receptor expressed in HEK293 cell membranes at 10^-5 M after 60 mins by liquid scintillation counting method.

The target in series [10] is T4, Alpha-1A adrenergic receptor (Homo sapiens) (UniProt P35348).
T4 sequence (whole entry): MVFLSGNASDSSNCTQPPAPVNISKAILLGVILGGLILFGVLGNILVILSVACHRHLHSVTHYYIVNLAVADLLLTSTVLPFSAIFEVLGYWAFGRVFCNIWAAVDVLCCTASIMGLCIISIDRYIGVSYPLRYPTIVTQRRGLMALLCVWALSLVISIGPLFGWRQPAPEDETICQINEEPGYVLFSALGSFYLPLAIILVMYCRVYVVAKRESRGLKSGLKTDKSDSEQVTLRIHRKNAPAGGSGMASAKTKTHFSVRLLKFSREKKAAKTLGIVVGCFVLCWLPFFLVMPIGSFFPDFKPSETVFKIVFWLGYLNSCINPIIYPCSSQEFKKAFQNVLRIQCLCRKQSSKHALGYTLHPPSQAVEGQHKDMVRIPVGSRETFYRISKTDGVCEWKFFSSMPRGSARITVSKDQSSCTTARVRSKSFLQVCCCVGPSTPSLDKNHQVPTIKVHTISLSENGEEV
As to the kind of experiment: Displacement of [3H]prazosin from recombinant human alpha1 adrenoceptor expressed in CHO cell membranes at 10^-5 M after 30 mins by liquid scintillation counting method.

The test system of series [11] is Mus musculus. Kind of series: Antidepressant-like activity in Albino Swiss CD-1 mouse assessed as immobility time at 10 mg/kg, ip administered 30 mins prior to test measured for last 4 mins of 6 mins observation by forced swim test (reference value: 153.9 to 201.9 secs). The class given is functional.
The target in series [12] is T1, 5-hydroxytryptamine receptor 7. As to the kind of experiment: biochemical. It counts as cell-based, CHO.
The target is the same in series [13]. As to the kind of experiment: Antagonist activity at human 5-HT7 receptor expressed in CHO-K1 cells assessed as decrease in serotonin-induced cAMP level after 1 hr by TR-FRET assay relative to control. The class given is functional, cell-based.
Series [14] concerns the target T5, 5-hydroxytryptamine receptor 1A (Homo sapiens, UniProt P08908).
T5 sequence (P08908 whole entry): T3 sequence (whole entry)
As to the kind of experiment: Displacement of [3H]8-OH-DPAT from recombinant human 5-HT1A receptor expressed in HEK293 cell membranes after 60 mins by liquid scintillation counting method.

Series [15] concerns the target T6, Alpha-1A adrenergic receptor (Homo sapiens, UniProt P35348).
T6 sequence (P35348 whole entry): T4 sequence (whole entry)
Kind of series: Displacement of [3H]prazosin from recombinant human alpha1 adrenoceptor expressed in CHO cell membranes after 30 mins by liquid scintillation counting method.

Series [16] has as its target T1, 5-hydroxytryptamine receptor 7. As to the kind of experiment: Agonist activity at human 5-HT7 receptor expressed in CHO-K1 cells assessed as increase in serotonin-induced cAMP level after 1 hr by TR-FRET assay relative to serotonin. It counts as functional, cell-based. On the technique in general: cAMP levels reflect the balance of adenylyl cyclase and phosphodiesterase activity.

Series [17] concerns the target T3, 5-hydroxytryptamine receptor 1A (Homo sapiens). As to the kind of experiment: Antagonist activity at human 5-HT1A receptor expressed in CHO-K1 cells co-expressing Galpha16 assessed as decrease in serotonin-induced calcium mobilization preincubated for 25 mins followed by serotonin challenge measured for 30 secs by aequorin-derived luminescence assay relative to control. It counts as functional, cell-based. (In general: Calcium assays in cells follow changes in intracellular calcium, usually with a dye or a luminescent sensor.)

Series [18] deals with T5, 5-hydroxytryptamine receptor 1A. Kind of series: (§2) Antagonist activity at human 5-HT1A receptor expressed in CHO-K1 cells co-expressing Galpha16 assessed as decrease in serotonin calcium mobilization preincubated for 25 mins followed by serotonin challenge measured for 30 secs by aequorin-derived luminescence assay. The class given is functional, cell-based.
Series [19] has as its target T3, 5-hydroxytryptamine receptor 1A (Homo sapiens). The description is as §2. The class given is functional, cell-based.
For series [20], the target named is T1, 5-hydroxytryptamine receptor 7. Kind of series: Antagonist activity at human 5-HT7 receptor expressed in CHO-K1 cells assessed as decrease in serotonin-induced cAMP level after 1 hr by TR-FRET assay. The class given is functional, cell-based.
In series [21] the test system is Mus musculus. As to the kind of experiment: Toxicity in Albino Swiss CD-1 mouse assessed as death at 30 mg/kg, ip. The class given is organism-based. Conditions: in vivo. The gist of the method: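 Deaths counted in mice during maximal electroshock (MES) seizure testing after i.p. dosing, 6 mice per dose (3 or 1 at some top doses); recorded as number dead/number tested alongside protection and rotarod motor impairment (10 rpm); untreated control group included.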

For series [22], the target named is T3, 5-hydroxytryptamine receptor 1A (Homo sapiens). As to the kind of experiment: Agonist activity at human 5-HT1A receptor expressed in CHO-K1 cells co-expressing Galpha16 assessed as increase in calcium mobilization measured for 30 secs by aequorin-derived luminescence assay relative to serotonin. The class given is functional, cell-based.
Series [23] concerns Mus musculus. Kind of series: Anxiolytic-like activity in Albino Swiss CD-1 mouse assessed as increase in number of punished crossings at 5 to 10 mg/kg, ip administered for 30 mins prior to test measured for 1 min by four-plate test. The class given is functional, organism-based. The gist of the method: as §1
The target of series [24] is T2, D(2) dopamine receptor. As to the kind of experiment: Displacement of [3H]methylspiperonee from recombinant human D2 receptor expressed in HEK293 cells cell membranes after 60 mins by liquid scintillation counting method.
Series [25] has as its target T2, D(2) dopamine receptor. As to the kind of experiment: Agonist activity at human D2 receptor expressed in CHO-K1 cells co-expressing Galphaqi5 assessed as increase apomorphine-induced calcium mobilization measured for 30 secs by aequorin-derived luminescence assay relative to apomorphine. The class given is functional, cell-based.
Series [26] concerns the target T2, D(2) dopamine receptor. As to the kind of experiment: Antagonist activity at human D2 receptor expressed in CHO-K1 cells co-expressing Galphaqi5 assessed as decrease in apomorphine-induced calcium mobilization preincubated for 30 mins followed by apomorphine challenge measured for 30 secs by aequorin-derived luminescence assay. The class given is functional, cell-based.

Chain of 5-hydroxytryptamine receptor 6 (P50406 whole entry): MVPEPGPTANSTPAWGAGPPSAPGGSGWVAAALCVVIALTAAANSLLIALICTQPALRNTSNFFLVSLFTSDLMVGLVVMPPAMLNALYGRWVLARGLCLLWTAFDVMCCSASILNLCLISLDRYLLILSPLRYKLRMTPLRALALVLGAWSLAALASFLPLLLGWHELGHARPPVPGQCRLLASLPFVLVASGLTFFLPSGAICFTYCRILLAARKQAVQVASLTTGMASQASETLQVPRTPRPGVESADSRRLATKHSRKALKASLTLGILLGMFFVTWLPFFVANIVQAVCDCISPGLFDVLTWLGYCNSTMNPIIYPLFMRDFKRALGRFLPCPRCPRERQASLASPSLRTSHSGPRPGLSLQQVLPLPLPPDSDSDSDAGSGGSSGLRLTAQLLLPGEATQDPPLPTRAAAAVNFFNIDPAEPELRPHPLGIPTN

Take `Cc1cc(C)c(OCCOCCN2CCN(CCO)CC2)c(C)c1.Cl.Cl`: the inhibitory constant (Ki) in series [1] and in series [4] was more than 5000 nM throughout. For the same molecule, the inhibition result (in series [2]; on D(2) dopamine receptor [3]; in series [9]; in series [10]) was “inactive” throughout. Moreover, in the series on Mus musculus [5], the Activity entry is “Non-Toxic”. Besides, the outcome in the series with Mus musculus [6] was Active. Moreover, the Time with Mus musculus [7] was 182.6 s; with Mus musculus [8], 197.3 s; in the series with Mus musculus [11] it was 198.1 s.

As for `Cc1cc(C)c(OCCOCCN2CCN(Cc3ccccc3)CC2)c(C)c1.Cl.Cl`, the inhibition constant Ki (in general, the dissociation constant of the complex between target and ligand, obtained from inhibition or displacement) in series [1] was more than 5000 nM; in series [4], 498 nM; in series [12], 3160 nM. Also, the inhibition entry (at D(2) dopamine receptor [3]; in series [9]; in series [10]) was “inactive” each time. For the same molecule, the Activity entry in the series on Mus musculus [5] is recorded as “Non-Toxic”. Moreover, the outcome in the series on Mus musculus [6] was Active. Moreover, the Time in the series with Mus musculus [7] was found to be 176.5 s; in the series with Mus musculus [8] it was 157.5 s; with Mus musculus [11] it was 182.4 s.

In the case of `COc1ccccc1N1CCN(CCCOc2ccc(C)cc2C)CC1.Cl`, the Emax – broadly, the greatest response seen or fitted, relative to the assay's reference – in [13] was 5%; in series [16], 0%; in [17], 2%; in series [22], 5%; on D(2) dopamine receptor [25] it was 2%. The inhibitory constant (Ki) in series [1] was more than 5000 nM; in [14], 2 nM; in series [15], 11 nM; in [4], 527 nM; in series [12] it was 15 nM; at D(2) dopamine receptor [24], 97 nM. Moreover, the values for the concentration for half-maximal inhibition (IC50) (in series [18]; in [20]; on D(2) dopamine receptor [26]) were 7.19 nM, 1050 nM and 17.7 nM, respectively. Also, the Kb (in general, the affinity of an antagonist, worked out from how it opposes an agonist) came out at 1.8 nM in [19], 448 nM in series [20] and 5.29 nM at D(2) dopamine receptor [26]. Besides, the Activity entry in the series with Mus musculus [21] and in the series with Mus musculus [5] was “Non-Toxic” in each case. Also, the result in the series with Mus musculus [23] was inactive. Also, the Time with Mus musculus [7] is 182.6 s; with Mus musculus [8] it was 197.3 s; in the series with Mus musculus [11] it was 198.1 s.

As for `CC1CCN(CC[C@H]2CCCN2S(=O)(=O)c2cccc(O)c2)CC1`, the Emax in series [13] and in series [16] was -1% each time.
